For one assay, the target named is DNA topoisomerase II (Homo sapiens, UniProt P11388+Q02880). In words: Tested for inhibition of topoisomerase II isolated from HeLa cells by DNA-cleavage assay. In short, it runs like this: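 HeLa topo II purified from late-log suspension cultures. Reactions were assembled at 4 °C in 50 mM Tris-Cl pH 7.9, 44 mM NaCl, 10 mM MgCl2, 0.5 mM ATP, 3'-32P-end-labeled pBR322 and 10 units enzyme, then run 20 min at 37 °C. SDS/KCl precipitation captured covalent complex, counted by scintillation.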

In another assay the test system is P388. In words: In vitro cytotoxicity against P388 murine leukemia cells in culture in a clonogenic assay after 1 hour exposure to drug. The following applies: Mus musculus, P388, 1 h. The class given is functional, cell-based.

In the case of `NC1CCN(c2c(F)cc3c(=O)c(C(=O)O)cn(C4CC4)c3c2F)C1` (centres undefined), the EC50 on DNA topoisomerase II was found to be 340 µM.

As to `Cc1cc(-c2c(F)cc3c(=O)c(C(=O)O)c(-c4ccccc4)n(C4CC4)c3c2F)cc(C)n1`, the EC50 on DNA topoisomerase II is more than 220 µM.

Turning to `Cc1cc(-c2c(F)cc3c(=O)c(C(=O)O)cn(CCF)c3c2F)cc(C)n1`, the EC50 at DNA topoisomerase II is more than 530 µM.

Take `O=C(O)c1cn(C2CC2)c2c(F)c(-c3cccnc3)c(F)cc2c1=O`: at DNA topoisomerase II, the EC50 was found to be 52 µM.

In turn, `Cc1cc(-c2c(F)cc3c(=O)c(C(=O)O)cn(-c4ccc(F)cc4)c3c2F)cc(C)n1` showed an EC50 on DNA topoisomerase II of more than 430 µM.

Take `Cc1cc(-c2c(F)c(N)c3c(=O)c(C(=O)O)cn(C4CC4)c3c2F)cc(C)n1`: the EC50 at DNA topoisomerase II was 6.2 µM.

`Cc1cc(-c2c(F)cc3c(=O)ccn(C4CC4)c3c2F)cc(C)n1`: the EC50 at DNA topoisomerase II is 17 µM.

Turning to `Cc1cc(-c2c(F)cc3c(=O)c(C(=O)[O-])cn(C(C)(C)C)c3c2F)cc(C)n1.[Na+]`, the EC50 on DNA topoisomerase II is 74 µM.

As for `O=C(O)c1cn(C2CC2)c2c(F)c(-c3ccncc3)c(F)cc2c1=O`, the 50% effective concentration (EC50) on DNA topoisomerase II was 17 µM.

`Cc1cc(-c2c(F)c(F)c3c(=O)c(C(=O)O)cn(C4CC4)c3c2F)cc(C)n1`: the EC50 at DNA topoisomerase II was determined as 13 µM.

On to `CN1CCN(c2c(F)cc3c(=O)c(C(=O)O)cn(C4CC4)c3c2F)CC1`, for which, at DNA topoisomerase II, the concentration giving a half-maximal response (EC50) came out at 150 µM. Against the preceding compound, the EC50 is about 12-fold higher.

On DNA topoisomerase II, `Cc1cc(-c2c(F)cc3c(=O)c(C(=O)O)csc3c2F)cc(C)n1.Cl` gave an EC50 of more than 140 µM.

`Cc1cc(-c2c(F)cc3c(O)c(C(=O)O)cnc3c2F)cc(C)n1` returned an EC50 on DNA topoisomerase II of more than 300 µM.

As for `Cc1cc(-c2c(F)cc3c(=O)cc(C)n(C4CC4)c3c2F)cc(C)n1`, the EC50 on DNA topoisomerase II is 16 µM.

`CCn1cc(C(=O)O)c(=O)c2cc(F)c(-c3cc(C)nc(C)c3)c(F)c21` showed an EC50 on DNA topoisomerase II of 110 µM.

In the case of `Cc1cc(-c2c(F)c(Sc3ccccc3)c3c(=O)c(C(=O)O)cn(C4CC4)c3c2F)cc(C)n1`, the EC50 at DNA topoisomerase II is more than 420 µM.

`O=C(O)c1cn(C2CC2)c2c(F)c(-c3ccc(O)cc3)c(F)cc2c1=O` came in with an EC50 on DNA topoisomerase II of 1.2 µM.

Take `Cc1cc(-c2c(F)cc3c(=O)c(C(=O)O)c(C)n(C4CC4)c3c2F)cc(C)n1`: the EC50 on DNA topoisomerase II was more than 260 µM.

In turn, `Cc1cc(-c2c(F)cc3c(=O)c(C(=O)O)cn(C4CC4)c3c2F)ccn1` yielded a half-maximal effective concentration (EC50) on DNA topoisomerase II of 16 µM.

Take `Cc1ccc(-c2c(F)cc3c(=O)c(C(=O)O)cn(C4CC4)c3c2F)c(C)n1`: the concentration for a half-maximal effect (EC50) at DNA topoisomerase II was 53 µM.

In the case of `Cc1cc(-c2c(F)cc3c(=O)cc(-c4ccccc4)n(C4CC4)c3c2F)cc(C)n1`, the EC50 on DNA topoisomerase II was more than 240 µM.

In the assay with P388, `COc1cc([C@@H]2c3cc4c(cc3[C@@H](O[C@@H]3O[C@@H]5CO[C@@H](C)O[C@H]5[C@H](O)[C@H]3O)[C@H]3COC(=O)[C@H]23)OCO4)cc(OC)c1O` [ETOPOSIDE] had an IC50 of 0.3 µM.

Consider `Cc1cc(-c2c(F)cc3c(=O)c(C(=O)O)cn(C4CC4)c3c2F)cc(C)n1` [WIN-57294], for which the EC50 at DNA topoisomerase II came to 7.6 µM. In the assay with P388, the IC50 was determined as 29 µM.

As a reminder, the EC50 is the concentration that produces a half-maximal response. Broadly, the IC50 is the concentration that gives 50% inhibition. A lower IC50 goes with higher potency.

Source of the values: ChEMBL document CHEMBL1126804, “Mammalian topoisomerase II inhibitory activity of 1-cyclopropyl-6,8- difluoro-1,4-dihydro-7-(2,6-dimethyl-4-pyridinyl)-4-oxo-3-quinolinecarb oxylic acid and related derivatives” (J Med Chem, 1993).
